A selection: hits, their analogues and other compounds. The true share with any hit is near 4.9%.
STAT3 blocker: reduces IL-6 driven STAT3 reporter signal; AID 862; U3A cells, IL-6 STAT3-luciferase reporter, luminescence; host cell line lacks STAT1; inhibition, % at 5.5 µM; hit rate 0.89% among 190,000;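 active = inhibition above the mean inhibition across all screened compounds plus 3 SD, cut at about 44% in these data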;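 note: 0% = DMSO only wells and 100% = 100 µM nifuroxazide control wells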
STAT1 activator: increases IFN-gamma driven STAT1 reporter signal; NIH 3T3 STAT1-luciferase reporter, luminescence; 100% = IFN-gamma alone, no compound; activation (% of control), % at 5.5 µM; AID 932; hit rate 2.6% among 200,000;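 active = activation above the screen-wide mean activation plus 3 SD, cut at about 130% in these data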;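 note: raw ratio to IFN-gamma control signal so 100% means no change and 0% no light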
STAT3 activator: increases IL-6 driven STAT3 reporter signal. U3A cells, IL-6 STAT3-luciferase reporter, luminescence; 100% = signal with IL-6 EC80 alone. activation (% of control), % at 5.6 µM. hit rate 0.91% among 190,000. AID 871;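 active = activation above the screen-wide mean of compound activation plus 3 SD, cut at about 130% in these data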;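 note: 0% = background luminescence of wells with medium and substrate only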
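Material: STAT1-lacking human U3A cells, STAT3 luciferase reporter | Benchmarks: IL-6-only wells as 100% reference | Probe or stimulus: IL-6 (33 ng/mL) | Timing: Compound 1 h, then IL-6 6 h at 37 °C | Detection: Luminescence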
NF-kB expr up: compounds increasing NF-kB expression in human neuronal cells. NF-kB reporter expression; hits give high values. fold change at 12.5 µM. hit rate 1.6% among 190,000. AID 1239; in the data active = fold change above about 3.3
APP 5'UTR act: APP 5'UTR luciferase reporter activation; SH-SY5Y APP 5'UTR luciferase reporter, luminescence; zero percent = DMSO vehicle wells; activation, % at 2 µM; hit rate 1% among 190,000; AID 1276;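 active = activation above a set limit, based on mean plus 3 SD of controls, cut at about 140% in these data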
STAT1 blocker: STAT1 signaling inhibition | NIH 3T3 STAT1-luciferase reporter, IFN-gamma, luminescence | inhibition, % at 5.5 µM | hit rate 0.35% among 200,000 | AID 920;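 active = inhibition above a set limit, the mean inhibition across all tested compounds plus 3 SD, cut at about 34% in these data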;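 note: 0% = IFN-gamma with DMSO and 100% = IFN-gamma with 300 µM nifuroxazide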
Active calls of the source: *; · = no result given.

SMILES	STAT3 blocker	STAT1 activator	STAT3 activator	NF-kB expr up	APP 5'UTR act	STAT1 blocker
COc1ccc(C2CC(=O)c3ccccc3O2)cc1 (configuration not stated)	-1	113	98	3.8*	58	-15
O=C(Nc1ncc(Cc2ccc(SC(F)F)cc2)s1)c1ccccc1	4	120	102	3.6*	-86	-22
COc1cccc(-c2nnc(NC(=O)c3cccs3)s2)c1	17	138*	91	1.8	41	-44
CCOC(=O)C1CCCN(C(=O)c2cccc([N+](=O)[O-])c2C)C1 (configuration not stated)	7	106	100	1.1	16	-9
CCSc1nnc(CNC(=O)C23CC4CC(CC(C4)C2)C3)n1C1CCCCC1	-4	94	102	1.2	11	7
CCCCCN1C=CC(=C2C(=O)c3ccccc3C2=O)C=C1	107*	12	9	·	-54	97*
Cc1ccc2nc(SCC(=O)c3cc(C)n(C)c3C)[nH]c2c1	23	101	84	3.4*	5	-1
O=C(Nc1ccccc1)c1ccc(-c2ccc(F)cc2)s1	-3	143*	109	2.2	75	-50
CCOC(=O)c1ccc2nc(NC(=O)c3cccs3)sc2c1	28	140*	80	7*	58	-44
O=C(NCCOc1ccccc1)c1cc2ccccc2o1	7	124	96	4.4*	96	-26
CCCCOC(=O)Nc1ccc(S(=O)(=O)Nn2cnnc2)cc1	5	95	101	1.7	34	4
COc1ccc(Nc2nc(N)nc(CSC(=S)N3CCCCC3)n2)cc1	-14	129*	116	1.5	13	-28
C/C(=C\C(=O)O)C(=O)Nc1nccs1	3	101	98	1	-5	-1
CN(C)/C=N/C(=S)Nc1ccc(Cl)cc1	5	127	103	1.7	49	-32
Cc1ccc(-n2nnc3ccccc3c2=O)cc1C	4	134*	102	2.1	86	-35
COc1cc(-c2nc3ccccn3c2/N=C/c2cc(OC)c(O)cc2Cl)ccc1O	34	111	78	1.3	4	-13
Cc1ccc(NC(=S)N2CCC(c3ccccc3)C2)c(Cl)c1 (configuration not stated)	39	93	70	6.5*	190*	8
CC(C)(C)c1ccc(C(=O)N/N=C/c2cccc(Cl)c2)cc1	7	121	93	2	·	-23
COc1ccc2cc(C(=O)NCc3ccco3)c(=O)oc2c1	14	105	91	3.9*	48	-5
Nc1ccc(Nc2nc(-c3cc4ccccc4oc3=O)cs2)cc1	25	144*	80	9*	95	-50
COc1ccc(NC(=O)Nc2cccc(C(F)(F)F)c2)cn1	10	98	98	1	-4	1
CCOC1=NN(c2ccccc2)C(=O)/C1=C\N(C)C	11	101	94	1.2	12	-2
COc1cccc2sc(Nc3nc4ccc(NC(C)=O)cc4s3)nc12	-5	132*	104	1.1	-14	-35
CCOC(=O)c1cccc(NC(=O)c2ccc(N(C)C)cc2)c1	14	111	90	1.5	45	-13
Cc1cccc(NC(=O)c2cnc3sccn3c2=O)c1C	8	136*	97	2.5	49	-40
SMILES	STAT3 blocker	STAT1 activator	STAT3 activator	NF-kB expr up	APP 5'UTR act	STAT1 blocker
COc1ccc(/C=C/C(=O)N2CCN(S(=O)(=O)c3ccccc3)CC2)cc1OC	9	138*	97	0.89	7	-43
CCOC(=O)C1(CCOc2ccccc2)CCN(Cc2ccc(-n3cccn3)cc2)CC1	11	92	93	3.9*	25	7
S=C(c1ccc(-c2cccc(Cl)c2)o1)N1CCCCC1	5	147*	97	1.5	180*	-52
CN(C)S(=O)(=O)c1cccc(NC(=O)COC(=O)c2cn(-c3ccccc3)nc2-c2ccccc2)c1	4	100	104	0.53	-6	0
CCCCC(=O)Nc1cccc(-c2nnc(-c3ccccc3)o2)c1	28	117	79	0.77	28	-23
CCOc1ccc(/C=N/Nc2cc(=O)n(C)c(=O)n2C)cc1	28	106	76	0.99	4	-7
CCOC(=O)c1ccc(NC(=O)CN2CCN(Cc3ccccc3)CC2)cc1	-4	96	105	1.3	8	2
CC1(CCc2ccccc2)NC(=O)N(CC(=O)Nc2ccc3c(c2)OCCO3)C1=O (configuration not stated)	8	109	98	0.83	8	-8
CC(=O)Nc1ccc2ccccc2c1	1	99	106	1.7	-5	1
O=C(/C=C/Nc1ccccc1Br)c1ccccn1	109*	17	10	0.35	-16	94*
Cc1ccccc1-c1nc2ccccc2[nH]1	-1	133*	102	2.6	56	-31
COc1ccc(-c2cc3nc(C)cc(C)n3n2)cc1	-60	135*	156*	3.6*	112	-37
O=C(N/N=C/c1ccc(-c2ccccc2Cl)o1)c1ccccc1	13	137*	98	1.2	30	-42
CSc1ccc(Cl)c(C(=O)Nc2ccc(Cl)cn2)c1	24	92	82	1.2	-24	6
CN(C)c1ccc(NC(=O)Oc2ccccc2)cc1	0	130*	105	1.5	126	-33
O=C(N/N=C/c1ccccc1Cl)c1ccc(F)cc1	24	138*	84	2.8	76	-43
Cc1c(C(=O)Nc2ccncc2)sc2nc(-c3ccccc3)cn12	30	96	76	0.47	10	5
C/C(CC(=O)Nc1ccc(F)cc1)=N\NC(=O)c1ccccn1	8	126	100	1.3	91	-28
CCCCOc1ccc(CNC(=S)N/N=C/c2ccc(OC)c(OC)c2)cc1	17	93	92	1.2	-6	8
CC1(C)CC2(CC(c3ccccc3F)c3ccc(O)c(O)c3O2)NC(=S)N1 (configuration not stated)	2	105	100	1.2	-4	-8
Cc1cc(NC(=O)C2CCCO2)ccc1Br (configuration not stated)	21	103	86	0.95	19	-6
COC(=O)C1CCN(C2CC(=O)N(c3cc(C)cc(C)c3)C2=O)CC1 (configuration not stated)	5	92	104	1.4	5	9
COc1cc(/C=N/Nc2ccccc2[N+](=O)[O-])cc(OC)c1O	9	91	95	1.3	3	10
COc1ccccc1-c1nnc(SCc2nc3ccccc3s2)n1C	-33	104	129	1.4	13	-4
Fc1ccc2nc(N3CCOCC3)sc2c1	5	138*	100	1.7	27	-45
